Test results as given in ChEMBL document CHEMBL1143823, “Addition of a C-terminal cysteine improves the anti-herpes simplex virus activity of a peptide containing the human immunodeficiency virus type 1 TAT protein transduction domain” (Antimicrob Agents Chemother, 2007).
pEC50: −log10 of the molar value. The source made the active and inactive calls. The rule behind the calls is not given here.

What was measured:
Human alphaherpesvirus 1 [1] = assay: Inhibition of HSV1 entry in african green monkey Vero cells assessed as beta-galactosidase activity for 1 hr at 37 degC; assay type: functional, organism-based; settings: Human alphaherpesvirus 1, Vero
Procedure, shortened: (§1)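 HSV-1 hrR3 (MOI 0.02–0.03) adsorbed to precooled Vero cells 1 h at 4°C and rinsed. Peptide added at 4°C, shifted to 37°C for 1 h of entry. Peptide rinsed off; pH 3 citrate 60 s. Lysis at 6 h, initial β-galactosidase rate (CPR-Gal, 570 nm) relative to mock, minus cycloheximide background; triplicates.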

Human alphaherpesvirus 1 [2] = assay: Antiviral activity against HSV1 in african green monkey Vero cells assessed as resistance to viral infection after 1 hr at 37 degC; assay type: functional, organism-based; settings: Human alphaherpesvirus 1, Vero
Procedure, shortened: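 Vero monolayers exposed to peptide 1 h at 37°C, rinsed three times, infected with hrR3 (MOI 0.01) 1 h at 37°C without peptide. pH 3 citrate inactivates extracellular virus; lysate β-galactosidase (CPR-Gal, 570 nm) read 6 h later. EC50 from dose-response, triplicates per concentration.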

Human alphaherpesvirus 1 [3] = assay: Antiviral activity against HSV1 in african green monkey Vero cells assessed as viral inactivation after 1 hr at 37 degC; assay type: functional, organism-based; settings: Human alphaherpesvirus 1, Vero
Procedure, shortened: (§2)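 hrR3 virions (1×10^6–6×10^6 PFU/ml) in serum-free DMEM incubated with peptide 1 h at 37°C. Free peptide removed by 1,000-fold dilution or by pelleting at 14,000 × g. Infectivity then titrated on Vero cells in triplicate by lysate β-galactosidase or X-Gal staining. EC50 from dose-response curves.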

Human alphaherpesvirus 1 [4] = assay: Inhibition of HSV1 entry in african green monkey Vero cells assessed as beta-galactosidase activity relative to control […]; assay type: functional, organism-based; settings: Human alphaherpesvirus 1, Vero; procedure, shortened: as §1
Vero = assay: Cytotoxicity against african green monkey Vero cells by trypan blue exclusion assay; assay type: cell-based; settings: chlorocebus sabaeus
Procedure, shortened: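 Viability by trypan blue exclusion in Vero cells after peptide exposure.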

Human alphaherpesvirus 1 [5] = assay: Inhibition of HSV1 attachment in african green monkey Vero cells at 100 uM at 37 degC; assay type: functional; settings: Human alphaherpesvirus 1, Vero
Human alphaherpesvirus 1 [6] = assay: Inhibition of HSV1 hrR3S syncytium formation in african green monkey Vero cells assessed as reduction of beta-galactosidase activity at 100 uM; assay type: functional; set-up: scale not given: the % may be the effect or the level left
Procedure, shortened: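 Confluent Vero (2.0 × 10^5 cells/well) infected with syncytial hrR3S (MOI 0.02 to 0.05) 1 to 2 h at 37°C, rinsed, then held up to 24 h at 37°C in carbonate-buffered serum DMEM with neutralizing anti-HSV-1 antibody (50-fold dilution) ± peptide. Fusion read as initial β-galactosidase rate in NP-40 lysates with CPR-Gal at 570 nm.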

Human alphaherpesvirus 1 [7] = assay: Antiviral activity against HSV1 hrR3S infected african green monkey Vero cells assessed as inhibition of viral cell-cell spread at 100 uM; assay type: functional, organism-based
Procedure, shortened: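 Vero cells infected with syncytial hrR3S (MOI 0.02–0.05) for 1–2 h at 37°C, then held up to 24 h at 37°C with 50-fold diluted neutralizing anti-HSV-1 antibody ± peptide. Syncytia viewed by X-Gal staining; fusion quantified as initial rate of lysate β-galactosidase.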

Human alphaherpesvirus 2 [8] = assay: Antiviral activity against HSV2 333 assessed by plaque reduction assay; assay type: functional, organism-based
Procedure, shortened: (§3)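 Plaque reduction on Vero monolayers with HSV-2 strain 333, 150 PFU/well adsorbed 1 h at 4°C. Peptide added at 4°C, shift to 37°C 10 min later; alternatively cells pretreated 1 h at 4°C with peptide and rinsed before virus. Extracellular virus inactivated; 2% methylcellulose overlay for 2.5 days; crystal violet plaque counts.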

Human alphaherpesvirus 2 [9] = assay: Antiviral activity against HSV2 333 pretreated for 1 hr before viral infection at 4 degC by plaque reduction assay; assay type: functional, organism-based; procedure, shortened: as §3
Human alphaherpesvirus 2 [10] = assay: Antiviral activity against HSV2 333 assessed as resistance against viral infection; assay type: functional, organism-based
Human alphaherpesvirus 1 [11] = assay: Inhibition of HSV1 entry in african green monkey Vero cells assessed as beta-galactosidase activity at 30 uM at 33 degC after 40 mins; assay type: functional, organism-based
Procedure, shortened: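 Vero cells on strip-well plates with hrR3 adsorbed 1 h at 4°C; entry started by floating the plate at 33°C. Peptide added just before the shift or 35 min after, returning to 33°C at 40 min. At set times, external virus inactivated with pH 3 citrate. Lysed 6 h later; β-galactosidase initial rate read against mock-treated controls, triplicate.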

Human alphaherpesvirus 1 [12] = assay: Inactivation of HSV1 in african green monkey Vero cells assessed as beta-galactosidase activity upto 200 uM at 37 degC; assay type: functional, organism-based; procedure, shortened: as §2
Human alphaherpesvirus 1 [13] = assay: Antiviral activity against HSV1 assessed as Inhibition of VP16 nuclear translocation in african green monkey Vero cells at 50 uM after 1 hr at 4 degC; assay type: functional; set-up: scale not given: the % may be the effect or the level left
Procedure, shortened: (§4)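 Vero cells on poly-L-lysine coverslips; HSV-1 adsorbed 80 min at 4°C (MOI 10). Peptide at 50 μM present for the last 20 min of adsorption and through the 1 h 37°C entry period, or virus pretreated with 300 μM for 1 h at 37°C and then diluted. Cells fixed, anti-VP16 immunofluorescence, 50 cells per group scored for nuclear VP16.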

Human alphaherpesvirus 1 [14] = assay: Antiviral activity against HSV1 assessed as Inhibition of VP16 nuclear translocation in african green monkey Vero cells at 300 uM after 1 hr at 37 degC; assay type: functional; set-up: scale not given: the % may be the effect or the level left; procedure, shortened: as §4

SMILES	pEC50 (Human alphaherpesvirus 1 [1])	pEC50 (Human alphaherpesvirus 1 [2])	pEC50 (Human alphaherpesvirus 1 [3])	Activity (Vero)	also measured
N=C(N)NCCC[C@H](NC(=O)[C@H](CCCNC(=N)N)NC(=O)[C@H](CCCNC(=N)N)NC(=O)[C@H](CCC(N)=O)NC(=O)[C@H](CCCNC(=N)N)NC(=O)[C@H](CCCNC(=N)N)NC(=O)[C@H](CCCCN)NC(=O)[C@H](CCCCN)NC(=O)[C@H](CCCNC(=N)N)NC(=O)CN)C(N)=O	6.00	< 2.92	< 2.92	Non-toxic	pEC50 (Human alphaherpesvirus 1 [4]): 6.52
CCCC[C@H](NC(=O)[C@H](CCCC)NC(=O)[C@H](CCC(N)=O)NC(=O)[C@H](CCCNC(=N)N)NC(=O)[C@H](CCCNC(=N)N)NC(=O)[C@H](CCCCN)NC(=O)[C@H](CCCCN)NC(=O)[C@H](CCCNC(=N)N)NC(=O)CN)C(=O)N[C@@H](CCCNC(=N)N)C(=O)N[C@@H](CS)C(=O)O	4.32	3.64	3.05	Non-toxic	–
N=C(N)NCCC[C@H](NC(=O)CNC(=O)CCCCCNC(=O)CCCC[C@@H]1SC[C@@H]2NC(=O)N[C@@H]21)C(=O)N[C@@H](CCCCN)C(=O)N[C@@H](CCCCN)C(=O)N[C@@H](CCCNC(=N)N)C(=O)N[C@@H](CCCNC(=N)N)C(=O)N[C@@H](CCC(N)=O)C(=O)N[C@@H](CCCNC(=N)N)C(=O)N[C@@H](CCCNC(=N)N)C(=O)N[C@@H](CCCNC(=N)N)C(=O)N[C@@H](CS)C(N)=O	5.24	–	–	Non-toxic	–
N=C(N)NCCC[C@@H](NC(=O)CNC(=O)CCCCCNC(=O)CCCC[C@@H]1SC[C@@H]2NC(=O)N[C@@H]21)C(=O)N[C@H](CCCCN)C(=O)N[C@H](CCCCN)C(=O)N[C@H](CCCNC(=N)N)C(=O)N[C@H](CCCNC(=N)N)C(=O)N[C@H](CCC(N)=O)C(=O)N[C@H](CCCNC(=N)N)C(=O)N[C@H](CCCNC(=N)N)C(=O)N[C@H](CCCNC(=N)N)C(=O)N[C@H](CS)C(=O)O	5.68	–	–	Non-toxic	inhibition at 100 µM (Human alphaherpesvirus 1 [5]): 25%; Activity (Human alphaherpesvirus 1 [6]): 93%
N=C(N)NCCC[C@H](NC(=O)CN)C(=O)N[C@@H](CCCCN)C(=O)N[C@@H](CCCCN)C(=O)N[C@@H](CCCNC(=N)N)C(=O)N[C@@H](CCCNC(=N)N)C(=O)N[C@@H](CCC(N)=O)C(=O)N[C@@H](CCCNC(=N)N)C(=O)N[C@@H](CCCNC(=N)N)C(=O)N[C@@H](CCCNC(=N)N)C(=O)N[C@@H](CS)C(N)=O	6.05	5.41	3.41	Non-toxic	–
N=C(N)NCCC[C@@H](NC(=O)CN)C(=O)N[C@H](CCCCN)C(=O)N[C@H](CCCCN)C(=O)N[C@H](CCCNC(=N)N)C(=O)N[C@H](CCCNC(=N)N)C(=O)N[C@H](CCC(N)=O)C(=O)N[C@H](CCCNC(=N)N)C(=O)N[C@H](CCCNC(=N)N)C(=O)N[C@H](CCCNC(=N)N)C(=O)N[C@H](CS)C(=O)O	5.60	5.27	3.82	Non-toxic	Activity (Human alphaherpesvirus 1 [7]): Active; pEC50 (Human alphaherpesvirus 2 [8]): 5.89; pEC50 (Human alphaherpesvirus 2 [9]): 5.11
CCCC[C@H](NC(=O)[C@H](CCCC)NC(=O)[C@H](CCC(N)=O)NC(=O)[C@H](CCCNC(=N)N)NC(=O)[C@H](CCCNC(=N)N)NC(=O)[C@H](CCCCN)NC(=O)[C@H](CCCCN)NC(=O)[C@H](CCCNC(=N)N)NC(=O)CNC(=O)CCCCCNC(=O)CCCC[C@@H]1SC[C@@H]2NC(=O)N[C@@H]21)C(=O)N[C@@H](CCCNC(=N)N)C(=O)N[C@@H](CS)C(=O)O	4.43	–	–	Non-toxic	–
N=C(N)NCCC[C@@H](NC(=O)CN)C(=O)N[C@H](CCCCN)C(=O)N[C@H](CCCCN)C(=O)N[C@H](CCCNC(=N)N)C(=O)N[C@H](CCCNC(=N)N)C(=O)N[C@H](CCC(N)=O)C(=O)N[C@H](CCCNC(=N)N)C(=O)N[C@H](CCCNC(=N)N)C(=O)N[C@H](CCCNC(=N)N)C(=O)N1CCC[C@@H]1C(N)=O	6.15	< 2.92	2.98	Non-toxic	pEC50 (Human alphaherpesvirus 1 [4]): 6.52
N=C(N)NCCC[C@@H](NC(=O)CN)C(=O)N[C@H](CCCCN)C(=O)N[C@H](CCCCN)C(=O)N[C@H](CCCNC(=N)N)C(=O)N[C@H](CCCNC(=N)N)C(=O)N[C@H](CCC(N)=O)C(=O)N[C@H](CCCNC(=N)N)C(=O)N[C@H](CCCNC(=N)N)C(=O)N[C@H](CCCNC(=N)N)C(=O)N[C@H](CS)C(N)=O	6.05	5.96	3.70	Non-toxic	pEC50 (Human alphaherpesvirus 1 [4]): 6.52; pEC50 (Human alphaherpesvirus 2 [8]): 5.60; pEC50 (Human alphaherpesvirus 2 [10]): 4.09
CCCC[C@H](NC(=O)[C@H](CCCNC(=N)N)NC(=O)CN)C(=O)N[C@@H](CCCC)C(=O)N[C@@H](CCCNC(=N)N)C(=O)N[C@@H](CCCNC(=N)N)C(=O)N[C@@H](CCC(N)=O)C(=O)N[C@@H](CCCNC(=N)N)C(=O)N[C@@H](CCCNC(=N)N)C(=O)N[C@@H](CCCNC(=N)N)C(=O)N[C@@H](CS)C(N)=O	5.02	4.04	3.94	Non-toxic	Activity (Human alphaherpesvirus 1 [11]): Active
N=C(N)NCCC[C@H](NC(=O)CN)C(=O)N[C@@H](CCCCN)C(=O)N[C@@H](CCCCN)C(=O)N[C@@H](CCCNC(=N)N)C(=O)N[C@@H](CCCNC(=N)N)C(=O)N[C@@H](CCC(N)=O)C(=O)N[C@@H](CCCNC(=N)N)C(=O)N[C@@H](CCCNC(=N)N)C(=O)N[C@@H](CCCNC(=N)N)C(=O)N[C@@H](CS)C(=O)O	5.51	5.48	4.02	Non-toxic	Activity (Human alphaherpesvirus 1 [12]): Active; Activity (Human alphaherpesvirus 1 [13]): 6%; Activity (Human alphaherpesvirus 1 [14]): 2.5%
N=C(N)NCCC[C@@H](NC(=O)CN)C(=O)N[C@H](CCCCN)C(=O)N[C@H](CCCCN)C(=O)N[C@H](CCCNC(=N)N)C(=O)N[C@H](CCCNC(=N)N)C(=O)N[C@H](CCC(N)=O)C(=O)N[C@H](CCCNC(=N)N)C(=O)N[C@H](CCCNC(=N)N)C(=O)N[C@H](CCCNC(=N)N)C(=O)N[C@H](CSSC[C@@H](NC(=O)[C@@H](CCCNC(=N)N)NC(=O)[C@@H](CCCNC(=N)N)NC(=O)[C@@H](CCCNC(=N)N)NC(=O)[C@@H](CCC(N)=O)NC(=O)[C@@H](CCCNC(=N)N)NC(=O)[C@@H](CCCNC(=N)N)NC(=O)[C@@H](CCCCN)NC(=O)[C@@H](CCCCN)NC(=O)[C@@H](CCCNC(=N)N)NC(=O)CN)C(N)=O)C(N)=O	6.22	6.40	4.47	Non-toxic	–
